Data set [1] relates to Hepatitis C virus. The experiment in a line: Antiviral activity against HCV genotype 1 infected in human Huh7 cells assessed as reduction of viral replication after 4 days by luciferase reporter gene assay. Format: functional, organism-based, Hepacivirus hominis. The note with it: genotype 1, Huh-7, 96 h. Put shortly:
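Subgenomic genotype 1 replicon (luc-ubi-neo) Huh-5-2 cells, 5 × 10^3/well, in DMEM with 500 µg/mL G418 for 24 h at 37 °C, 5% CO2; medium refreshed with G418, compounds added from DMSO stock; 4 days at 37 °C; luciferase read-out. Value is the concentration inhibiting HCV RNA replication by 50%.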
A general note: Reporter assays use an easily measured gene product as a stand-in for the process of interest.

The test system of data set [2] is Hepatitis C virus. The experiment in a line: Inhibition of HCV genotype 1b NS5B cdelta21 RNA polymerase using [alpha32p]GTP after 30 mins by microbeta scintillation counting. The conditions noted are these: Hepatitis C virus subtype 1b.
Data set [3] can be described thus: Inhibition of NTPase activity of SCV NTPase/helicase after 5 mins by FRET assay. More on the design: species or system Severe acute respiratory syndrome-related coronavirus.
The subject of the next data set is HS27. The experiment in a line: Cytotoxicity against human HS27 cells after 24 hrs by MTT assay. Type of data set: cell-based. The conditions noted are these: hs27, 24 h. Put shortly: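 Normal human fibroblast HS27 cells, 5 × 10^3/well in DMEM, grown 1 day (37 °C, 5% CO2), then given compounds at 0.1, 0.5, 1, 5, 10 and 50 µM (from DMSO) for 24 h; MTT viability read-out; triplicates, repeated three times. Value is the concentration reducing proliferation by 50%.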

Data set [4] is described as follows: Inhibition of helicase activity of SCV NTPase/helicase assessed as inhibition of ds-DNA unwinding after 5 mins by FRET assay. More on the design: species or system Severe acute respiratory syndrome-related coronavirus. Put shortly: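 FRET unwinding: helicase solution (150 nM, 20 mM HEPES pH 7.4) preincubated 5 min at rt with compound. Started with 5× mix (5 mM MgCl2, 45 mM ATP, 25 mM DTT, 100 nM substrate): 25-bp TAMRA/fluorescein dsDNA with 20-dT 5′ overhang. Run 2 min at 37 °C, stopped with EDTA plus unlabelled trap oligomer; ex 485/em 535 nm. Value is 50% inhibition concentration.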

SMILES strings stand for the structures. Activity calls are given as the source filed them. The rule behind the calls is not given here. Some results are limits rather than exact numbers.

In general, EC50 refers to the concentration at which the effect is half-maximal. What is called IC50 is the point on the concentration scale where inhibition reaches its midpoint. For the molecule `O=c1cc(OCc2cccc(I)c2)oc2ccc(OCc3cccc(Cl)c3)c(O)c12`, the EC50 in the data set on Hepatitis C virus [1] is 4 µM. In addition, in the data set with Hepatitis C virus [2], the inhibition result is “inactive”. Also, the 50% inhibitory concentration (IC50) came to 4 µM in data set [3] and 11 µM in data set [4]. For the same molecule, the Activity in the data set with HS27 is > 50 µM.

Turning to `O=c1cc(OCc2ccc(Cl)cc2)oc2ccc(OCc3cccc(Cl)c3)c(O)c12`, the EC50 with Hepatitis C virus [1] amounted to 24 µM. In addition, the inhibition result with Hepatitis C virus [2] was “inactive”. Also, the IC50 in data set [3] worked out at 28 µM; in data set [4] it was 53 µM. For the same molecule, the Activity with HS27 was > 50 µM.

On to `O=c1cc(OCc2cccc(Cl)c2)oc2ccc(OCc3cccc(Cl)c3)c(O)c12`, for which the 50% effective concentration (EC50) in the data set with Hepatitis C virus [1] stood at 17 µM. The inhibition result in the data set on Hepatitis C virus [2] is “inactive”. For the same molecule, the IC50 was 10 µM in data set [3] and 40 µM in data set [4]. Also, the Activity in the data set on HS27 was > 50 µM.

For the molecule `O=c1c(OCc2cccc([N+](=O)[O-])c2)c(-c2ccccc2)oc2cc(O)cc(O)c12`, the IC50 in data set [3] and in data set [4] was > 50 µM in each case. Further, the Activity in the data set with HS27 is > 50 µM.

With `O=c1cc(OCc2cc(Cl)cc(Cl)c2)oc2ccc(OCc3cccc(Cl)c3)c(O)c12`, the EC50 with Hepatitis C virus [1] is 1 µM. The inhibition result with Hepatitis C virus [2] is “inactive”. For the same molecule, the half-inhibitory concentration (IC50) in data set [3] and in data set [4] was > 50 µM throughout. Moreover, the Activity with HS27 is > 50 µM.

As to `N#Cc1cccc(COc2cc(O)c3c(=O)c(O)c(-c4ccccc4)oc3c2)c1`, the IC50 in data set [3] and in data set [4] was > 50 µM throughout. The Activity in the data set on HS27 is > 50 µM.

As to `O=C(O)/C(O)=C/C(=O)c1cccc(NCc2ccc(Cl)cc2)c1`, the 50% effective concentration (EC50) in the data set on Hepatitis C virus [1] came to 0.8 µM. In data set [3], the 50% inhibitory concentration (IC50) is > 50 µM. Besides, the Activity in the data set with HS27 was > 50 µM.

As for `O=c1cc(OCc2ccc(I)cc2)oc2ccc(OCc3cccc(Cl)c3)c(O)c12`, the EC50 in the data set with Hepatitis C virus [1] stood at 3 µM. Also, the inhibition entry with Hepatitis C virus [2] is “inactive”. Further, the IC50 came to 23 µM in data set [3] and 31 µM in data set [4]. For the same molecule, the Activity in the data set on HS27 is > 50 µM.

As for `N#Cc1cccc(COc2cc(=O)c3c(O)c(OCc4cccc(Cl)c4)ccc3o2)c1`, in the data set on Hepatitis C virus [1], the concentration giving a half-maximal response (EC50) stood at 17 µM. In addition, the inhibition entry in the data set on Hepatitis C virus [2] is “inactive”. Moreover, the IC50 in data set [3] was 37 µM; in data set [4], > 50 µM. Besides, the Activity in the data set on HS27 was > 50 µM.

`O=c1cc(OCc2ccccc2)oc2ccc(OCc3cccc(Cl)c3)c(O)c12`: the EC50 in the data set with Hepatitis C virus [1] was > 50 µM. Besides, in the data set with Hepatitis C virus [2], the inhibition entry was “inactive”. Also, the IC50 in data set [3] and in data set [4] was > 50 µM throughout. Besides, the Activity with HS27 is > 50 µM.

These data come from ChEMBL document CHEMBL1909523, “2,6-Bis-arylmethyloxy-5-hydroxychromones with antiviral activity against both hepatitis C virus (HCV) and SARS-associated coronavirus (SCV)” (Eur J Med Chem, 2011).
